Tests used:
Ct-DNA [1] = details: value reported in the literature; cited from earlier work
MCF-7 cells [2] = assay: Apoptosis, Annexin V FITC/PI assay; format: cell-based, human; details: 15 μM, 24 h
U87MG = assay: MTT cytotoxicity assay, U87MG; format: cell-based, human; details: for IC50: read-out: IC50 U87MG, MTT, 48 h incubation; for selectivity factor U87MG: ratio of IC50 HEK-293 / U87MG
Method in brief: (§1)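 Cells kept in DMEM with 10% FBS, 1% nonessential amino acids and 1% antibiotic-antimycotic at 37 °C, 95% humidity, CO2, and trypsinised at 80% confluence. Seeded 1 × 10^4 cells/well, grown 24 h, then exposed to test compound. MTT read-out at 570 nm, in triplicate. % growth inhibition = 100 − (AD × 100/AB), against vehicle wells.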

HEK293 = assay: MTT cytotoxicity assay, HEK293; format: cell-based, human; details: read-out: IC50 HEK293, 48 h incubation, normal cell line
Method in brief: as §1

MCF-7 = assay: MTT cytotoxicity assay, MCF-7; format: cell-based, human; details: for IC50: read-out: IC50 MCF 7, MTT, 48 h incubation; for selectivity factor MCF-7: ratio of IC50 HEK-293 / MCF-7
Method in brief: as §1

HeLa = assay: MTT cytotoxicity assay, HeLa; format: cell-based, human; details: for IC50: read-out: IC50 HeLa, MTT, 48 h incubation; for selectivity factor HeLa: ratio of IC50 HEK-293 / HeLa
Method in brief: as §1

MCF-7 cells [3] = assay: Cell cycle analysis; format: cell-based, human; details: 8 μM, 24 h
Method in brief: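 MCF-7 cells (1 × 10^6) grown 24 h, exposed to test compound in medium 24 h, then harvested by centrifugation. Fixed at 4 °C overnight and washed twice with cold PBS. Stained 15 min in the dark with 0.05 mg/ml PI plus 0.05 mg/ml RNaseA in sheath fluid. DNA content measured by flow cytometry to give percentage of cells in each cycle phase.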

Ct-DNA [4] = assay: Ct-DNA binding by UV absorption titration; parameters: species or system calf; details: on titration with Ct-DNA, Tris-HCl/NaCl buffer
Method in brief: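 UV absorbance titration: Ct-DNA (purity checked by OD 260/280) added stepwise from stock to test compound held fixed at 20 μM in 5 mM Tris-HCl/50 mM NaCl. Intrinsic binding constant Kb from slope/intercept of linear fit. Hypochromicity %H = (A0 − AF)/A0 × 100, AF taken when absorbance stops changing.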

Ct-DNA [5] = assay: Ethidium bromide displacement; format: binding, calf; details: for KSV, Stern–Volmer quenching constant: EtBr–Ct-DNA adduct
Method in brief: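 EtBr–Ct-DNA adduct (EtBr 8 μM) titrated with test compound at 5–60 μM; drop in EtBr emission followed. KSV from linear Stern–Volmer fit of I0/I vs [complex]. Kapp from the concentration giving 50% quenching: Kapp × [compound]50 = KEtBr × [EtBr], with KEtBr 1.0 × 10^7 M^-1.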

Solubility = format: physicochemical
[6] = Fluorescence quantum yield; format: physicochemical; details: relative to quinine sulfate; 0.1% DMSO buffer solution, pH 7.2
Method in brief: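 Relative emission quantum yield against quinine sulfate in H2SO4 (excitation 350 nm, emission 452 nm, ΦR 0.50). Calculated from integrated emission peak area, absorbance at λmax and refractive indices of sample and reference solvents.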

[7] = Molar conductivity measurement; format: physicochemical; details: for molar conductance ^M in 10% DMSO: 10% aqueous DMSO; for molar conductance ^M in DMSO: pure DMSO
Method in brief: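 Conductivity of test compound at 3 × 10^-5 M in DMSO and in aqueous DMSO, measured with a conductivity meter of cell constant 1.0 cm^-1.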

BSA = BSA (Bos taurus, UniProt P02769); assay: BSA binding, tryptophan emission quenching; parameters: species or system bovine; details: for KBSA, Stern–Volmer quenching constant: BSA fluorescence at 340 nm; for K, binding constant with BSA / n, number of binding sites: Scatchard plot; for kq, quenching rate constant: from KBSA and τ0 = 1 × 10^–8 s
Method in brief: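 BSA prepared at 2 × 10^-6 M in Tris-HCl/NaCl buffer and titrated with increasing amounts of aqueous test compound. Mixed gently 5 min after each addition; tryptophan emission read at 340 nm with excitation at 295 nm. KBSA from Stern–Volmer plot of I0/I vs [complex]; kq = KBSA/τ0 with τ0 1 × 10^-8. K and n from log((I0−I)/I) vs log[Q].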

[8] = Lipophilicity, n-octanol/water partition coefficient by shake-flask method; format: physicochemical; details: UV detection
Method in brief: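 Shake-flask partition: test compound dissolved in octanol/water and shaken 24 h. Phases separated by settling over 30 min or centrifuging 5000 rpm for 20 min, collected without cross-contamination. Compound in each phase quantified by UV-vis at room temperature. log Po/w = log([octanol]/[aqueous]); mean of three independent experiments.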

Chain of BSA (P02769 25-607): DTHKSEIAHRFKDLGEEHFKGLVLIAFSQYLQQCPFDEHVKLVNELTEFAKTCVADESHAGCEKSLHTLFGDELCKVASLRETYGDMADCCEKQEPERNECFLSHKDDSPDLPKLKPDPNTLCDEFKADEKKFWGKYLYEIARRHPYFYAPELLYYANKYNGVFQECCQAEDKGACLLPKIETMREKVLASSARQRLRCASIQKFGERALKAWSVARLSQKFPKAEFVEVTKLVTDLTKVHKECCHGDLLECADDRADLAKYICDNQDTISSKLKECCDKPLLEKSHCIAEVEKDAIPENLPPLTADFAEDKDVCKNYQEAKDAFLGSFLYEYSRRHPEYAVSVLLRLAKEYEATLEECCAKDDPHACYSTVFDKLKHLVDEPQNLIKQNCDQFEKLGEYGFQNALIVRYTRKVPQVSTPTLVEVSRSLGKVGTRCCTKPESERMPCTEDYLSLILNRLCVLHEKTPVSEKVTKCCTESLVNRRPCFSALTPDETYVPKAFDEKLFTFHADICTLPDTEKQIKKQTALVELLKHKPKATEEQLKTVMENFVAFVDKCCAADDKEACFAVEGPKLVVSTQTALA

Compound | IC50 (U87MG) | IC50 (HEK293) | IC50 (MCF-7) | IC50 (HeLa) | selectivity factor U87MG (U87MG) | Δε, change in molar absorptivity (Ct-DNA [4]) | selectivity factor MCF-7 (MCF-7) | KSV, Stern–Volmer quenching constant (Ct-DNA [5]) | solubility in water / aqueous medium (Solubility) | quantum yield (ϕf) [6] | selectivity factor HeLa (HeLa) | molar conductance ^M in 10% DMSO [7] | molar conductance ^M in DMSO [7] | KBSA, Stern–Volmer quenching constant (BSA) | K, binding constant with BSA (BSA) | n, number of binding sites (BSA) | kq, quenching rate constant (BSA) | further results
CC[n+]1c(-c2ccccc2)c2cc(N)ccc2c2ccc(N)cc21 [EtBr, Ethidium bromide] |  |  |  |  |  |  |  |  |  |  |  |  |  |  |  |  |  | KEtBr, binding constant of EtBr to DNA (Ct-DNA [1]): 1.0 × 10^7 M^–1
N.N.[Cl][Pt][Cl] [cisplatin, cis-diamminedichloroplatinum(II), reference compound] | 16.9 ± 2.1 µM | 34.8 µM | 20.1 ± 1.6 µM | 16.4 ± 0.16 µM |  |  |  |  |  |  |  |  |  |  |  |  |  | early apoptosis (MCF-7 cells [2]): 12.00%; late apoptosis (MCF-7 cells [2]): 32.04%; necrotic cells (MCF-7 cells [2]): 3.12%
COc1cc2c(c(OC)c1OC)-c1ccc(OC)c(=O)cc1[C@@H](NC(C)=O)CC2 [colchicine] |  |  |  |  |  |  |  |  |  |  |  |  |  |  |  |  |  | G0/G1 phase cells (MCF-7 cells [3]): 54.11%; G2/M phase cells (MCF-7 cells [3]): 34.60%; S phase cells (MCF-7 cells [3]): 8.30%; sub-G0 phase cells (MCF-7 cells [3]): 0.64%
[(η^5-Cp*)Ir^IIICl(K^2-N,N-2(2-(4-(4-(Pyridin-2-yl)-1H-1,2,3-triazol-1-yl)butoxy)phenyl)benzo[d]thiazole)]Cl [Complex 7b] | > 100 µM | > 100 µM | 40.9 ± 1.8 µM | 15.8 ± 0.7 µM | 1 | 46.66% | 2.45 | 4 × 10^3 M^–1 | very good solubility in aqueous medium | 0.0004 | 6.31 | 26 S cm^2 mol^–1 | 5 S cm^2 mol^–1 | 0.201 × 10^6 M^–1 | 0.057 × 10^6 M^–1 | 1.33 | 2.01 × 10^13 M^–1 s^–1 | Kapp, apparent DNA-binding constant (Ct-DNA [5]; 50% quenching, [EtBr] = 8 μM, [DNA] = 120 μM): 0.14 × 10^7 M^–1
[Re^I(CO)3Cl(K^2-N,N-2-(2-(4-(4-(Pyridin-2-yl)-1H-1,2,3-triazol-1-yl)butoxy)phenyl)benzo[d]thiazole)] [Complex 7c] | 76 ± 3.5 µM | > 100 µM | 40.9 ± 1.4 µM | 19.4 ± 0.19 µM | 1.31 | 27.12% | 2.44 | 8.2 × 10^3 M^–1 | poor solubility in water | 0.0140 | 5.15 | 22 S cm^2 mol^–1 | 9 S cm^2 mol^–1 | 0.296 × 10^6 M^–1 | 0.087 × 10^6 M^–1 | 1.21 | 2.9 × 10^13 M^–1 s^–1 | log Po/w (n-octanol/water partition coefficient) [8]: 0.3180

— article PMC10500652 (ACS Omega, 2023)
